From ChEMBL document CHEMBL1159367, “Antineoplastic agents. 485. Isolation and structure of cribrostatin 6, a dark blue cancer cell growth inhibitor from the marine sponge Cribrochalina sp” (2003)
Values after ≈ are worked out from the molar mass of the structure shown.

Tests used:
Type in all cases: functional
P388 = assay: Growth inhibition of mouse P388 cells
Staphylococcus aureus [1] = assay: Antimicrobial activity against Staphylococcus aureus ATCC 29213 by broth microdilution susceptibility assay
Outline: (§1)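 Broth microdilution susceptibility testing following established reference methods. MIC was taken as the lowest compound concentration giving complete inhibition of visible growth, with wells optically clear.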

Bacillus subtilis = assay: Antimicrobial activity against Bacillus subtilis isolate by broth microdilution susceptibility assay
Escherichia coli = assay: Antimicrobial activity against Escherichia coli ATCC 25922 by broth microdilution susceptibility assay
Streptococcus pneumoniae [2] = assay: Antimicrobial activity against Streptococcus pneumoniae ATCC 6303 by broth microdilution susceptibility assay
Candida albicans = assay: Antimicrobial activity against Candida albicans ATCC 90028 by broth microdilution susceptibility assay
Enterococcus faecalis [3] = assay: Antimicrobial activity against Enterococcus faecalis ATCC 29212 isolate by broth microdilution susceptibility assay; outline: as §1
Staphylococcus aureus [4] = assay: Antimicrobial activity against methicillin-resistant Staphylococcus aureus isolate by broth microdilution susceptibility assay; outline: as §1
DU-145 = assay: Growth inhibition of human DU145 cells
NCI-H460 = assay: Growth inhibition of human NCI-H460 cells
Neisseria gonorrhoeae = assay: Antimicrobial activity against Neisseria gonorrhoeae ATCC 49226 by broth microdilution susceptibility assay
Streptococcus pneumoniae [5] = assay: Antimicrobial activity against penicillin-resistant Streptococcus pneumoniae isolate by broth microdilution susceptibility assay; outline: as §1
MCF7 = assay: Growth inhibition of human MCF7 cells
Cryptococcus neoformans = assay: Antimicrobial activity against Cryptococcus neoformans ATCC 90112 by broth microdilution susceptibility assay
KM-20L2 = assay: Growth inhibition of human KM20L2 cells
Streptococcus pneumoniae [6] = assay: Antimicrobial activity against Streptococcus pneumoniae isolate by broth microdilution susceptibility assay
Enterobacter cloacae = assay: Antimicrobial activity against Enterobacter cloacae ATCC 13047 by broth microdilution susceptibility assay
SF-268 = assay: Growth inhibition of human SF268 cells
Micrococcus luteus = assay: Antimicrobial activity against Micrococcus luteus Presque Isle 456 by broth microdilution susceptibility assay
[7] = test system: Stenotrophomonas maltophilia; assay: Antimicrobial activity against Stenotrophomonas maltophilia ATCC 13637 by broth microdilution susceptibility assay
Enterococcus faecalis [8] = assay: Antimicrobial activity against vancomycin-resistant Enterococcus faecalis isolate by broth microdilution susceptibility assay; outline: as §1
BXPC-3 = assay: Growth inhibition of human BxPC3 cells
Streptococcus = assay: Antimicrobial activity against Streptococcus isolate by broth microdilution susceptibility assay

CCOC1=C(C)C(=O)c2ccn3c(C)ncc3c2C1=O [CRIBROSTATIN 6]
GI50 (P388): 0.29 µg/mL (≈ 1.07 µM) | EC50 (P388; read-out: ED50 (the source's name)): 0.3 µg/mL (≈ 1.11 µM) | MIC (Staphylococcus aureus [1]): 16 µg/mL (≈ 59.2 µM) | MIC (Bacillus subtilis): 2 µg/mL (≈ 7.4 µM) | MIC (Escherichia coli): > 64 µg/mL | MIC (Streptococcus pneumoniae [2]): 0.5 µg/mL (≈ 1.85 µM) | MIC (Candida albicans): 64 µg/mL (≈ 237 µM) | MIC (Enterococcus faecalis [3]): 32 µg/mL (≈ 118 µM) | MIC (Staphylococcus aureus [4]): 16 µg/mL (≈ 59.2 µM) | GI50 (DU-145): 0.38 µg/mL (≈ 1.41 µM) | GI50 (NCI-H460): > 1 µg/mL | MIC (Neisseria gonorrhoeae): 0.0625 µg/mL (≈ 0.231 µM) | MIC (Streptococcus pneumoniae [5]): 2 µg/mL (≈ 7.4 µM) | GI50 (MCF7): 0.21 µg/mL (≈ 0.777 µM) | MIC (Cryptococcus neoformans): 2 µg/mL (≈ 7.4 µM) | GI50 (KM-20L2): > 1 µg/mL | MIC (Streptococcus pneumoniae [6]): 1 µg/mL (≈ 3.7 µM) | MIC (Enterobacter cloacae): > 64 µg/mL | GI50 (SF-268): 0.24 µg/mL (≈ 0.888 µM) | MIC (Micrococcus luteus): 16 µg/mL (≈ 59.2 µM) | MIC [7]: > 64 µg/mL | MIC (Enterococcus faecalis [8]): 32 µg/mL (≈ 118 µM) | GI50 (BXPC-3): > 1 µg/mL | MIC (Streptococcus): 16 µg/mL (≈ 59.2 µM)
